{"source": "ChEMBL document CHEMBL1130233", "about": "“N6-cyclopentyl-3'-substituted-xylofuranosyladenosines: a new class of non-xanthine adenosine A1 receptor antagonists” (J Med Chem, 1997)", "key": {"[1]": {"biological_target": "Adenosine receptor A2a (Rattus norvegicus) (UniProt P30543)", "sequence (P30543 whole entry)": "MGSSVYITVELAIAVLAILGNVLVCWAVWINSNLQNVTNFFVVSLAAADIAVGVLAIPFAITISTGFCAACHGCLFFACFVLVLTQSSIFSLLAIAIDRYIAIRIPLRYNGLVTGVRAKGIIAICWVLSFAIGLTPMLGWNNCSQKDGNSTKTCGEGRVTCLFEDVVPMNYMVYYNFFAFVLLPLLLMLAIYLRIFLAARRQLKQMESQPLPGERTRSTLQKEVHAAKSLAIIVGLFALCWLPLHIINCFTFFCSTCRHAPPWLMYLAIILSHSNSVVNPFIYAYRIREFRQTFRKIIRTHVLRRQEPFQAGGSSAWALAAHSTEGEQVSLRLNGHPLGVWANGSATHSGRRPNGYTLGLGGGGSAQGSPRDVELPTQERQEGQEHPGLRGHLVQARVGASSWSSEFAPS", "test": "Affinity for adenosine A2a receptor of rat striatal membrane using [3H]-CGS- 21680 at 10e-5 M", "procedure,_shortened": "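On rat striatal membranes with [3H]CGS 21680 as radioligand, the value is the percentage of radioligand still bound to the receptor in the presence of 10⁻⁵ M test ligand.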"}, "[2]": {"biological_target": "T1, Adenosine receptor A1 (Rattus norvegicus) (UniProt P25099)", "T1 sequence (whole entry)": "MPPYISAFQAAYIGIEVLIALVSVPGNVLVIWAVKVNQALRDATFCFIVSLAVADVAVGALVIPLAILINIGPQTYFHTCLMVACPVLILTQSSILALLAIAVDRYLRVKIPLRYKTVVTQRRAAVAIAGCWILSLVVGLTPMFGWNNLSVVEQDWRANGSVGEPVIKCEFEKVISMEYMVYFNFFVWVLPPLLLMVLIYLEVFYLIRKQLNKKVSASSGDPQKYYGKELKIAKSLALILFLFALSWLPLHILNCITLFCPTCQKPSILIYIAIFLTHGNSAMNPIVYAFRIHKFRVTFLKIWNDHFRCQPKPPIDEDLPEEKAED", "test": "GTP shift ratio of the apparent Ki values in the presence and absence of GTP.", "procedure,_shortened": "(§1)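 Rat cerebral cortex membranes were used for displacement of the tritiated antagonist [3H]DPCPX. Assays were run with and without 1 mM GTP, and Ki values were derived from the displacement data. GTP shift is the apparent Ki with GTP divided by the apparent Ki without GTP. There were three or four independent experiments, each in duplicate.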"}, "Adenosine receptor A1 [3]": {"biological_target": "T2, Adenosine receptor A1 (Rattus norvegicus, UniProt P25099)", "T2 sequence (P25099 whole entry)": "T1 sequence (whole entry)", "test": "Affinity for adenosine A1 receptor was determined, in the absence of GTP in rat cortical membrane.", "type": "cell membranes", "procedure,_shortened": "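Rat cerebral cortex membranes were used for displacement of the tritiated antagonist [3H]DPCPX. GTP shift is the apparent Ki with GTP divided by the apparent Ki without GTP. There were three or four independent experiments, each in duplicate.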"}, "Adenosine receptor A1 [4]": {"biological_target": "T2, Adenosine receptor A1", "test": "Affinity for adenosine A1 receptor was determined, in the presence of GTP in rat brain cortex", "type": "tissue-based", "procedure,_shortened": "as §1"}, "Adenosine receptor A2a": {"biological_target": "Adenosine receptor A2a (Rattus norvegicus, UniProt P30543)", "sequence (P30543 whole entry)": "as the sequence (P30543 whole entry) above", "test": "Affinity for adenosine A2a receptor was determined on rat striatal membrane using [3H]-CGS- 21680 as radioligand", "parameters": "species or system Striatum", "procedure,_shortened": "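Rat striatal membranes were used for displacement of [3H]CGS 21680 as radioligand, and Ki values were derived from the displacement data. There were three or four independent experiments, each performed in duplicate.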"}}}
{"smiles": "O=C(Cc1ccccc1)N[C@H]1C(CO)OC(n2cnc3c(NC4CCCC4)ncnc32)C1O", "note": "(stereo partly drawn)", "values": [{"measurement": "percent radioligand bound", "setting": "[1]", "result": 50, "unit": "%"}, {"measurement": "Ratio", "setting": "[2]", "result": 0.95}, {"measurement": "Ki", "setting": "Adenosine receptor A1 [3]", "result": 850, "unit": "nM"}, {"measurement": "Ki", "setting": "Adenosine receptor A1 [4]", "result": 770, "unit": "nM"}]}
{"smiles": "Nc1ncnc2c1ncn2C1OC(CO)[C@H](NC(=O)CCCCc2ccccc2)C1O", "note": "(stereo partly drawn)", "values": [{"measurement": "Ratio", "setting": "[2]", "result": 0.73}, {"measurement": "Ki", "setting": "Adenosine receptor A1 [3]", "result": 7840, "unit": "nM"}, {"measurement": "Ki", "setting": "Adenosine receptor A2a", "result": 4660, "unit": "nM"}, {"measurement": "Ki", "setting": "Adenosine receptor A1 [4]", "result": 5740, "unit": "nM"}]}
{"smiles": "Cc1ccc(C(=O)N[C@H]2C(CO)OC(n3cnc4c(NC5CCCC5)ncnc43)C2O)cc1", "note": "(stereo partly drawn)", "values": [{"measurement": "Ratio", "setting": "[2]", "result": 0.84}, {"measurement": "Ki", "setting": "Adenosine receptor A1 [3]", "result": 83, "unit": "nM"}, {"measurement": "Ki", "setting": "Adenosine receptor A2a", "result": 790, "unit": "nM"}, {"measurement": "Ki", "setting": "Adenosine receptor A1 [4]", "result": 68, "unit": "nM"}]}
{"smiles": "[N-]=[N+]=N[C@@H]1[C@@H](O)[C@H](n2cnc3c(NC4CCCC4)ncnc32)O[C@@H]1CO", "values": [{"measurement": "Ratio", "setting": "[2]", "result": 1.4}, {"measurement": "Ki", "setting": "Adenosine receptor A1 [3]", "result": 8470, "unit": "nM"}, {"measurement": "Ki", "setting": "Adenosine receptor A2a", "result": 2410, "unit": "nM"}, {"measurement": "Ki", "setting": "Adenosine receptor A1 [4]", "result": 11200, "unit": "nM"}]}
{"smiles": "O=C(CCCC1CCCCC1)N[C@H]1C(CO)OC(n2cnc3c(NC4CCCC4)ncnc32)C1O", "note": "(stereo partly drawn)", "values": [{"measurement": "percent radioligand bound", "setting": "[1]", "result": 74, "unit": "%"}, {"measurement": "Ratio", "setting": "[2]", "result": 0.8}, {"measurement": "Ki", "setting": "Adenosine receptor A1 [3]", "result": 190, "unit": "nM"}, {"measurement": "Ki", "setting": "Adenosine receptor A1 [4]", "result": 150, "unit": "nM"}]}
{"smiles": "COc1ccc(C(=O)N[C@H]2C(CO)OC(n3cnc4c(NC5CCCC5)ncnc43)C2O)cc1", "note": "(stereo partly drawn)", "values": [{"measurement": "Ratio", "setting": "[2]", "result": 0.77}, {"measurement": "Ki", "setting": "Adenosine receptor A1 [3]", "result": 200, "unit": "nM"}, {"measurement": "Ki", "setting": "Adenosine receptor A2a", "result": 770, "unit": "nM"}, {"measurement": "Ki", "setting": "Adenosine receptor A1 [4]", "result": 130, "unit": "nM"}]}
{"smiles": "Nc1ncnc2c1ncn2[C@@H]1O[C@H](CO)C[C@H]1O", "values": [{"measurement": "Ratio", "setting": "[2]", "result": 2.1}]}
{"smiles": "OC[C@@H]1C[C@@H](O)[C@H](n2cnc3c(NC4CCCC4)ncnc32)O1", "values": [{"measurement": "Ratio", "setting": "[2]", "result": 4.3}]}
{"smiles": "Nc1ncnc2c1ncn2[C@@H]1OC(CO)[C@H](NC(=O)c2ccccc2)[C@H]1O", "note": "(single isomer, unassigned)", "values": [{"measurement": "Ratio", "setting": "[2]", "result": 1.1}, {"measurement": "Ki", "setting": "Adenosine receptor A1 [3]", "result": 10900, "unit": "nM"}, {"measurement": "Ki", "setting": "Adenosine receptor A2a", "result": 2470, "unit": "nM"}, {"measurement": "Ki", "setting": "Adenosine receptor A1 [4]", "result": 11100, "unit": "nM"}]}
{"smiles": "O=C(N[C@H]1C(CO)O[C@@H](n2cnc3c(NC4CCCC4)ncnc32)[C@@H]1O)c1ccccc1", "note": "(single isomer, unassigned)", "values": [{"measurement": "Ratio", "setting": "[2]", "result": 0.8}, {"measurement": "Ki", "setting": "Adenosine receptor A2a", "result": 2760, "unit": "nM"}]}
{"smiles": "Nc1ncnc2c1ncn2[C@@H]1OC(CO)[C@H](NC(=O)CCCC2CCCCC2)[C@H]1O", "note": "(single isomer, unassigned)", "values": [{"measurement": "Ratio", "setting": "[2]", "result": 0.75}, {"measurement": "Ki", "setting": "Adenosine receptor A1 [3]", "result": 3590, "unit": "nM"}, {"measurement": "Ki", "setting": "Adenosine receptor A2a", "result": 1770, "unit": "nM"}, {"measurement": "Ki", "setting": "Adenosine receptor A1 [4]", "result": 2680, "unit": "nM"}]}
{"smiles": "Nc1ncnc2c1ncn2[C@@H]1OC(CO)[C@H](NC(=O)CCOc2ccccc2)[C@H]1O", "note": "(single isomer, unassigned)", "values": [{"measurement": "Ratio", "setting": "[2]", "result": 0.74}, {"measurement": "Ki", "setting": "Adenosine receptor A2a", "result": 11800, "unit": "nM"}, {"measurement": "Ki", "setting": "Adenosine receptor A1 [4]", "result": 12600, "unit": "nM"}]}
{"smiles": "O=C(CCc1ccccc1)N[C@H]1C(CO)O[C@@H](n2cnc3c(NC4CCCC4)ncnc32)[C@@H]1O", "note": "(single isomer, unassigned)", "values": [{"measurement": "Ratio", "setting": "[2]", "result": 0.99}, {"measurement": "Ki", "setting": "Adenosine receptor A1 [3]", "result": 370, "unit": "nM"}, {"measurement": "Ki", "setting": "Adenosine receptor A2a", "result": 7940, "unit": "nM"}, {"measurement": "Ki", "setting": "Adenosine receptor A1 [4]", "result": 350, "unit": "nM"}]}
{"smiles": "O=C(CCCc1ccccc1)N[C@H]1C(CO)O[C@@H](n2cnc3c(NC4CCCC4)ncnc32)[C@@H]1O", "note": "(single isomer, unassigned)", "values": [{"measurement": "Ratio", "setting": "[2]", "result": 0.94}, {"measurement": "Ki", "setting": "Adenosine receptor A1 [3]", "result": 130, "unit": "nM"}, {"measurement": "Ki", "setting": "Adenosine receptor A2a", "result": 650, "unit": "nM"}, {"measurement": "Ki", "setting": "Adenosine receptor A1 [4]", "result": 100, "unit": "nM"}]}
{"smiles": "O=C(N[C@H]1C(CO)O[C@@H](n2cnc3c(NC4CCCC4)ncnc32)[C@@H]1O)c1ccc(Cl)cc1", "note": "(single isomer, unassigned)", "values": [{"measurement": "Ratio", "setting": "[2]", "result": 0.87}, {"measurement": "Ki", "setting": "Adenosine receptor A1 [3]", "result": 110, "unit": "nM"}, {"measurement": "Ki", "setting": "Adenosine receptor A2a", "result": 580, "unit": "nM"}, {"measurement": "Ki", "setting": "Adenosine receptor A1 [4]", "result": 81, "unit": "nM"}]}
{"smiles": "O=C(N[C@H]1C(CO)O[C@@H](n2cnc3c(NC4CCCC4)ncnc32)[C@@H]1O)c1ccc(Cl)c(Cl)c1", "note": "(single isomer, unassigned)", "values": [{"measurement": "Ratio", "setting": "[2]", "result": 0.73}, {"measurement": "Ki", "setting": "Adenosine receptor A2a", "result": 2020, "unit": "nM"}]}
{"smiles": "O=C(N[C@H]1C(CO)O[C@@H](n2cnc3c(NC4CCCC4)ncnc32)[C@@H]1O)c1ccc([N+](=O)[O-])cc1", "note": "(single isomer, unassigned)", "values": [{"measurement": "Ratio", "setting": "[2]", "result": 0.91}, {"measurement": "Ki", "setting": "Adenosine receptor A1 [3]", "result": 820, "unit": "nM"}, {"measurement": "Ki", "setting": "Adenosine receptor A2a", "result": 6850, "unit": "nM"}, {"measurement": "Ki", "setting": "Adenosine receptor A1 [4]", "result": 740, "unit": "nM"}]}
{"smiles": "O=C(CCCCc1ccccc1)N[C@H]1C(CO)O[C@@H](n2cnc3c(NC4CCCC4)ncnc32)[C@@H]1O", "note": "(single isomer, unassigned)", "values": [{"measurement": "Ratio", "setting": "[2]", "result": 0.83}, {"measurement": "Ki", "setting": "Adenosine receptor A1 [3]", "result": 240, "unit": "nM"}, {"measurement": "Ki", "setting": "Adenosine receptor A2a", "result": 4230, "unit": "nM"}, {"measurement": "Ki", "setting": "Adenosine receptor A1 [4]", "result": 200, "unit": "nM"}]}
{"smiles": "Cc1ccc(C(=O)N[C@H]2C(CO)O[C@@H](n3cnc4c(NC5CCCC5)ncnc43)[C@@H]2O)cc1C", "note": "(single isomer, unassigned)", "values": [{"measurement": "Ratio", "setting": "[2]", "result": 0.73}, {"measurement": "Ki", "setting": "Adenosine receptor A2a", "result": 3680, "unit": "nM"}]}
